Drawing on ChEMBL document CHEMBL1122792, “Synthesis and biological evaluation of radiolabeled beta-ruthenocenylalanine” (J Med Chem, 1984), this text covers Injected for one substance.

Settings in all cases: in vivo
One data set concerns Mus musculus. Description: Distribution of Radioactivity in spleen of CD-1 Mice by intravenous administration of compound after 5 minutes expressed as dose/gram. In kind it is ADME, organism-based. In outline: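 Female CD-1 mice, 7 1/2 weeks old (25-29 g), fed and watered ad libitum. Radiotracer in physiological saline, pH 7.4, filtered, injected via lateral tail vein under ether anesthesia. Tissues taken at 5 min, 1 h, 4 h or 1 day. Percent injected dose per gram calculated against assayed samples of the injected solution; mean with range reported.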

For data set [1], the system named is Rattus norvegicus. Description: Distribution of Radioactivity in lungs of Fisher 344 Rats by intravenous administration of compound after 4 hour expressed as dose/gram. In kind it is ADME, organism-based, Lung. The method, boiled down:
(§1)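 Female Fischer 344 rats, 10-12 weeks old (170-200 g), fed and watered ad libitum; four rats per time point. Each received ~6.3 μCi in 0.05 mL saline (pH 7.4, filtered), given by lateral tail vein under ether anesthesia. Tissues taken at 5 min, 1 h, 4 h and 1 day. Injectate standards used; values as mean % injected dose/g with range.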

The test system of data set [2] is Rattus norvegicus. Description: Distribution of Radioactivity in kidneys of Fisher 344 Rats by intravenous administration of compound after 4 hour expressed as dose/gram. It counts as ADME, organism-based, Kidney. In outline: as §1
The subject of data set [3] is Rattus norvegicus. As to the kind of experiment: Distribution of Radioactivity in lungs of Fisher 344 Rats by intravenous administration of compound after 1 hour expressed as dose/gram. In kind it is ADME, organism-based, Lung. In outline: as §1

Take beta-[103,106Ru]Ruthenocenylalanine: the Injected is reported as 1.348% in the data set with Mus musculus, 0.124% in the data set with Rattus norvegicus [1], 1.148% in the data set on Rattus norvegicus [2] and 0.424% in the data set on Rattus norvegicus [3].
